Experimental data: ChEMBL document CHEMBL1132320, “Evaluation of the desferrithiocin pharmacophore as a vector for hydroxamates” (1999)
Values joined by “and” are separate entries in the source; they are usually repeats but may differ in a detail not shown here. Equal entries are not always repeated.

Legend:
Format in all cases: functional
[1] = tested on: Rattus norvegicus; experiment: Efficiency is defined as net iron excretion in rats at the dose of 150 umol/kg administered perorally.
Procedure, shortened: (§1)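 Male Sprague–Dawley rats (~400 g) with bile-duct cannulas, under sodium pentobarbital (55 mg/kg ip) anesthesia, housed in metabolic cages with free water. Chelator is given as a single dose in 40% Cremophor RH-40/H2O (v/v). Bile is collected at 3-h intervals for 24 h and urine every 24 h. Iron is measured by flame atomic absorption. Efficiency = (treated minus control iron excretion)/theoretical output, as %; bile/urine split reported.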

[2] = tested on: Rattus norvegicus; experiment: Efficiency is defined as net iron excretion in rats at the dose of 150 umol/kg administered subcutaneously.; procedure, shortened: as §1
[3] = tested on: Monkey; experiment: The efficiency was calculated by averaging the iron output for 4 days before the administration of the drug, subtracting these numbers from the 2-day iron clearance after the administration of the drug at the dose of 300 umol/kg administered perorally in monkeys.
Procedure, shortened: (§2)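 Cebus apella monkeys iron-loaded with iv iron dextran (200–300 mg Fe/kg per slow 45–60 min infusion, to about 500 mg Fe/kg), rested ≥60 days. Chelator is given in 40% Cremophor RH-40/H2O (v/v). Feces and urine are collected from 4 days before to 5 days after dosing. Iron is measured by flame atomic absorption. Efficiency = (2-day post-drug iron minus 4-day baseline average)/theoretical output, as %.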

[4] = tested on: Monkey; experiment: The efficiency was calculated by averaging the iron output for 4 days before the administration of the drug, subtracting these numbers from the 2-day iron clearance after the administration of the drug at the dose of 300 umol/kg administered subcutaneously in monkeys.; procedure, shortened: as §2
[5] = tested on: Monkey; experiment: The efficiency was calculated by averaging the iron output for 4 days before the administration of the drug, subtracting these numbers from the 2-day iron clearance after the administration of the drug at the dose of 150 umol/kg administered perorally in monkeys.; procedure, shortened: as §2
[6] = tested on: Monkey; experiment: The efficiency was calculated by averaging the iron output for 4 days before the administration of the drug, subtracting these numbers from the 2-day iron clearance after the administration of the drug at the dose of 150 umol/kg administered subcutaneously in monkeys.; procedure, shortened: as §2
[7] = tested on: Monkey; experiment: The efficiency was calculated by averaging the iron output for 4 days before the administration of the drug, subtracting these numbers from the 2-day iron clearance after the administration of the drug at the dose of 225 umol/kg administered perorally in monkeys.; procedure, shortened: as §2

Row | Compound | Efficiency [1] | Efficiency [2] | Efficiency [3] | Efficiency [4] | Efficiency [5] | Efficiency [6] | Efficiency [7]
1 | O=C([C@H]1CSC(c2ncccc2O)=N1)N(O)CCOCCOCCN(O)C(=O)[C@H]1CSC(c2ncccc2O)=N1 | 4.6% | 20.6% |  |  |  |  | 
2 | O=C(O)[C@H]1CSC(c2ncccc2O)=N1 | 2.4% | 1.8% | 8% | 8.3% | 4.8% |  | 
3 | O=C(C1CSC(c2ncccc2O)=N1)N(O)Cc1ccccc1 (stereo not given) | 1% | 1.4% | <0.5% |  |  |  | 
4 | CN(O)C(=O)[C@H]1CSC(c2ncccc2O)=N1 | 3.1% | 5.3% | 13.2% |  | 6.9% | 11.7% | 
5 | CC(=O)N(O)CCCCCN(O)C(=O)[C@H]1CSC(c2ncccc2O)=N1 | 2.8% | 8.5% |  |  |  |  | 3.2% and 12.8%
6 | O=C(c1ccccc1O)N(O)CCOCCOCCN(O)C(=O)c1ccccc1O | <0.5% | 0.8% |  |  |  |  | 
